Compound activity deposited in PubChem by several laboratories.
KLK7 zymogen act: activators of human kallikrein-7 zymogen. 0.9% of 370,000 active. P49862. activation, % at 7 µM. purified proKLK7, EDANS-DABCYL substrate fluorescence; 100% is mature enzyme control, 0% vehicle;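 active = activation above the mean of all tested compounds plus 3 SD, computed per campaign excluding outliers beyond control limits, cut at about 13% in these data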
Target sequence (P49862 whole entry, looked up): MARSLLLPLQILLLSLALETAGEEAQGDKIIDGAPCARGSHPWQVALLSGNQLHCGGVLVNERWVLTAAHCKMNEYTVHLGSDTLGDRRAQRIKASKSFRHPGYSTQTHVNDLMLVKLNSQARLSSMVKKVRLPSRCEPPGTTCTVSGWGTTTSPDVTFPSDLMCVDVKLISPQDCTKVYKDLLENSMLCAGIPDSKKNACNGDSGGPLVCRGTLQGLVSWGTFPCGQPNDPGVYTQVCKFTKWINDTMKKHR
NR2E3 ag-1: human photoreceptor-specific nuclear receptor agonism; CHO-S Gal4-NCOR/VP16-NR2E3 two-hybrid, luciferase; inhibition of corepressor binding, % at 3.98 µM; 0.35% of 360,000 active; AID 602229;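 active = inhibition above the mean of all tested compounds plus 3 SD, cut at about 70% in these data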;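 note: 0% = DMSO with NR2E3 transfected cells and 100% = cells lacking NR2E3 construct; higher means lower luciferase signal from less NR2E3 corepressor binding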
Target sequence (Q9Y5X4 whole entry, looked up, the tested form may be a part): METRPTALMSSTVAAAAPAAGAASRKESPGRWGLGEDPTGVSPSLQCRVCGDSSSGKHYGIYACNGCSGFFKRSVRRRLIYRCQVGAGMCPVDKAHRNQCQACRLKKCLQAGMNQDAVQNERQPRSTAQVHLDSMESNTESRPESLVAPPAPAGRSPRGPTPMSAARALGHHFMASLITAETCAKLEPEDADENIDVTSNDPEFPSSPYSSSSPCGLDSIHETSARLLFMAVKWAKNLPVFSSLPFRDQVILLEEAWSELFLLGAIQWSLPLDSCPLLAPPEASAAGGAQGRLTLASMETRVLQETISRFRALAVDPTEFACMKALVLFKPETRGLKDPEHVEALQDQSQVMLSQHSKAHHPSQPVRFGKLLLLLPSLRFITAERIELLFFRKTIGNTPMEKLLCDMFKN
ADAM17 inh: inhibitors of human ADAM17. P78536. recombinant ADAM17, EDANS/DABCYL FRET peptide cleavage. inhibition, % at 6.95 µM. 0.83% of 370,000 active. AID 720648;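 active = inhibition above the mean of compounds lying between control limits plus 3 SD, set per campaign, cut at about 8.5% in these data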;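 note: 0% = DMSO-only wells as the low control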
ADAM10 inh: inhibitors of human ADAM10. 0.62% of 370,000 active. O14672. recombinant ADAM10, EDANS/DABCYL FRET peptide cleavage, 3 h. inhibition, % at 7 µM;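 active = inhibition above a per-campaign cutoff equal to the mean of compounds falling between control-based bounds plus 3 SD, cut at about 20% in these data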;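 note: 0% = DMSO wells while the 100% control is not disclosed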
GASC-1 inh: blocks human GASC-1 demethylase activity. Q9H3R0. GST-JMJD2C(1-420) H3K9me3 demethylation, DELFIA europium. inhibition, % at 2.35 µM. 0.069% of 330,000 active;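 active = more than half of a compound's replicate wells show inhibition beyond 50%, single wells judged on their own value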;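 note: signal counts dimethyl H3K9 product captured on neutravidin plate; 0% = median of DMSO wells and 100% = 0.3 times that DMSO median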
NR2E3 ag-2: activates human photoreceptor nuclear receptor NR2E3. GST-NR2E3/biotin-RetCOR TR-FRET, 1536-well. AID 2300. Q9Y5X4. inhibition of corepressor binding, % at 4.78 µM. 0.12% of 320,000 active;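 active = percent inhibition above the cutoff of mean plus 3 SD of all tested compounds, set per screening campaign, cut at about 20% in these data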;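 note: 0% = DMSO wells and 100% = biotin wells as full block of FRET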
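Material: NR2E3–RetCOR corepressor complex | Quantity: 1.35 nM GST-tagged NR2E3 final | Schedule: 5 h at 4 °C | Replication: Singlicate compound wells | Reagent: RetCOR corepressor, biotinylated, 7 nM | Controls: Biotin wells as high control, 0.6% DMSO wells as low control | Signal: TR-FRET, Eu(K)-anti-GST donor, streptavidin-D2 acceptor, ex 340, em 617/671 nm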
NR2E3 ag conf: confirmation of human NR2E3 agonists; shares compounds with NR2E3 ag-1; CHO-S mammalian two-hybrid NR2E3-NCOR, luciferase luminescence; inhibition, % at 3.98 µM; 51% of 2,300 active;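 active = average inhibition above a cutoff equal to the mean inhibition of all tested compounds plus one SD, cut at about 70% in these data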;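 note: 0% = DMSO in NR2E3 cells and 100% = DMSO in cells lacking NR2E3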
VP16 counter: GAL4-VP16 reporter inhibition in NR2E3 agonist counterscreen; shares compounds with NR2E3 ag-1; CHO-S GAL4-VP16 luciferase reporter, luminescence; inhibition, % at 3.98 µM; 29% of 2,300 active; AID 624379;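 active = mean inhibition above a cutoff equal to the average over all tested compounds plus one standard deviation, cut at about 70% in these data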;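 note: luciferase from a UAS reporter driven by GAL4-VP16 transactivation; 0% = DMSO with VP16-transfected cells and 100% = DMSO with cells lacking VP16; higher means less reporter light so more repression of VP16 activity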
The depositor's hits bear a star. An excerpt weighted towards active compounds, which were near 2.5% of everything screened.

CCOC(=O)CC1CCCCN1C(=O)c1cc(COc2cccc3cnccc23)on1 (stereo unspecified) was read as KLK7 zymogen act 4, NR2E3 ag-1 101*, ADAM17 inh -30, ADAM10 inh -89, GASC-1 inh 0, NR2E3 ag-2 -2, NR2E3 ag conf 91* and VP16 counter 88*.
Screening Cn1ncc(S(=O)(=O)Cc2ccccc2)c(Cl)c1=O returned KLK7 zymogen act 0, NR2E3 ag-1 64, ADAM17 inh -8, ADAM10 inh -6, GASC-1 inh -10, NR2E3 ag-2 -2, NR2E3 ag conf 32 and VP16 counter -1.
`O=c1cc(N2CCN(c3ccccc3)CC2)[nH]c(=O)n1C1CCCCC1` gave KLK7 zymogen act 0, NR2E3 ag-1 54, ADAM17 inh 2, ADAM10 inh 1, GASC-1 inh 1, NR2E3 ag-2 0, NR2E3 ag conf 92* and VP16 counter 19.
C[C@@H]1/C=C/CC(=O)N[C@H](c2ccccc2)[C@H](C)/C=C/CC(=O)N[C@@H]1c1ccccc1 was read as KLK7 zymogen act 0, ADAM17 inh -5 and ADAM10 inh -6.
For Cc1ccc(S(=O)(=O)N2[C@@H](c3ccc(Cl)cc3)C(C(=O)O)=CC[C@H]2c2ccc(Cl)cc2)cc1 the results were KLK7 zymogen act 0, NR2E3 ag-1 62, ADAM17 inh 0, ADAM10 inh -4, GASC-1 inh 1, NR2E3 ag-2 -1, NR2E3 ag conf 24 and VP16 counter 22.
For O=C(NCc1ccco1)c1cccc(-c2ccc3nccn3c2)c1 the results were KLK7 zymogen act 0, NR2E3 ag-1 -21, ADAM17 inh -8 and ADAM10 inh -29.
`COc1ccc(OC)c(NC(=S)NCc2ccccc2OC)c1` gave KLK7 zymogen act 1, NR2E3 ag-1 9, ADAM17 inh -5, ADAM10 inh -4, GASC-1 inh 10 and NR2E3 ag-2 3.
For COc1ccc2oc(C(=O)OCC(=O)N3CCN(S(=O)(=O)c4ccccc4)CC3)c(C)c2c1 the results were KLK7 zymogen act -7, NR2E3 ag-1 51, ADAM17 inh -67, ADAM10 inh -278, GASC-1 inh 1, NR2E3 ag-2 -6, NR2E3 ag conf 90* and VP16 counter 71*.
Screening CC(C)NC(=O)C1(C)CN(S(C)(=O)=O)CC(=O)N1C1CCCCCC1 (stereo unspecified) returned KLK7 zymogen act 0, ADAM17 inh 0 and ADAM10 inh 0.
Screening Cc1cccc(Nc2nc(N)c([N+](=O)[O-])c(N3CC(C)OC(C)C3)n2)c1 (stereo unspecified) returned KLK7 zymogen act 0, NR2E3 ag-1 20, ADAM17 inh -1, ADAM10 inh -1, GASC-1 inh 10 and NR2E3 ag-2 -4.
`CCN1/C(=C/c2ccc3cc(C)ccc3[n+]2CC)Sc2cc(C)ccc21` gave KLK7 zymogen act 0, NR2E3 ag-1 90*, ADAM17 inh -4, ADAM10 inh -4, NR2E3 ag conf 100* and VP16 counter 85*.
For Cc1ccc(/C=C2\SC(=S)N(CCCC(=O)Nc3ccc(O)cc3)C2=O)cc1 the results were KLK7 zymogen act 0, NR2E3 ag-1 78*, ADAM17 inh 5, ADAM10 inh 10, GASC-1 inh -1, NR2E3 ag-2 2, NR2E3 ag conf -3 and VP16 counter 63.
`CC1(C(=O)Nc2cccc(C#N)c2)CCN1C(=O)Cc1ccc(-c2ccccc2)cc1` (stereo unspecified) gave KLK7 zymogen act 0, NR2E3 ag-1 91*, ADAM17 inh 4, ADAM10 inh 8, NR2E3 ag conf 98* and VP16 counter 90*.
For COc1ccc(NC(=O)CSc2nnc(-c3n[nH]c4c3CCC4)n2N)cc1 the results were KLK7 zymogen act 0, ADAM17 inh -5 and ADAM10 inh -5.
For CCOc1ccc(CCN2C(=S)N([C@@H](CC(C)C)CN3CCCC3CN3C(=S)NC[C@@H]3Cc3ccc(O)cc3)C[C@@H]2Cc2ccccc2)cc1 (stereo partly specified) the results were KLK7 zymogen act 0, NR2E3 ag-1 18, ADAM17 inh 3 and ADAM10 inh 1.
Cc1cc(=S)nc(-c2ccccn2)[nH]1 was read as KLK7 zymogen act 2, NR2E3 ag-1 76*, ADAM17 inh 2, ADAM10 inh 9, NR2E3 ag-2 1, NR2E3 ag conf -6 and VP16 counter -12.
`O=[N+]([O-])c1cc(Cl)ccc1Sc1cccc2cccnc12` gave KLK7 zymogen act 0, NR2E3 ag-1 -3, ADAM17 inh 3, ADAM10 inh 13 and NR2E3 ag-2 -1.
`Nc1cc(=O)[nH]c(SCc2cccc3ccccc23)n1` gave KLK7 zymogen act -1, NR2E3 ag-1 -35, ADAM17 inh -2, ADAM10 inh -2, GASC-1 inh -3 and NR2E3 ag-2 0.
CCCCSc1nc2c([nH]1)c(=S)n(C)c(=O)n2C was read as KLK7 zymogen act 0, NR2E3 ag-1 64, ADAM17 inh -5, ADAM10 inh -16, NR2E3 ag conf 31 and VP16 counter -21.
CC(OC(=O)CNC(=O)c1ccc2ccccc2c1)C(=O)NC1CCCCC1C (stereo unspecified) was read as KLK7 zymogen act 0, NR2E3 ag-1 10, ADAM17 inh 0, ADAM10 inh -2, GASC-1 inh 7 and NR2E3 ag-2 0.
Screening Cc1cnc(NC(=O)C2CC(=O)N(c3ccc4c(c3)OCCO4)C2)s1 (stereo unspecified) returned KLK7 zymogen act -1, NR2E3 ag-1 55, ADAM17 inh -4, ADAM10 inh -12, GASC-1 inh 5, NR2E3 ag conf 75* and VP16 counter 25.
Screening N#C/C(=C\c1ccc(Sc2nc3ccccc3[nH]2)o1)c1ccccc1 returned KLK7 zymogen act -1, NR2E3 ag-1 73*, ADAM17 inh 5, ADAM10 inh 8, GASC-1 inh 4, NR2E3 ag-2 -2, NR2E3 ag conf 82* and VP16 counter 56.
Screening C=CCN=C1NC(c2ccc(F)cc2)C(C(=O)OC)=C(C)N1Cc1ccccc1C(F)(F)F (stereo unspecified) returned KLK7 zymogen act 0, ADAM17 inh -4 and ADAM10 inh -14.
For O=C(N[C@@H](Cc1ccccc1)C(=O)NCP(=O)(O)OC(Cc1ccccc1)C(=O)O)OCc1ccccc1 (stereo partly specified) the results were ADAM17 inh -7 and ADAM10 inh -2.
